From ChEMBL document CHEMBL3774372, “Design, physico-chemical properties and biological evaluation of some new N-[(phenoxy)alkyl]- and N-{2-[2-(phenoxy)ethoxy]ethyl}aminoalkanols as anticonvulsant agents” (Bioorg Med Chem, 2016)
Active and inactive are the calls of the source.

How the values were obtained:
[1] = target: 5-hydroxytryptamine receptor 1B (Rattus norvegicus) (UniProt P28564); assay: Displacement of [125I]CYP from rat cerebral cortex 5-HT1B receptor at 10^-5 M in the presence of isoproternol; type: tissue-based
Summary of the method: (§1)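 Radioligand binding screen run at a single test concentration of 10^-5 M. Each target used its stated receptor source (human recombinant CHO or HEK-293 cells, endogenous cell lines, or rat tissue membranes) with the listed radioligand.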

[2] = target: B2 bradykinin receptor (Homo sapiens) (UniProt P30411); assay: Displacement of [3H]bradykinin from human recombinant B2 bradykinin receptor at 10^-5 M
Summary of the method: (§2)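 Radioligand displacement screen with the test agent at a single 10^-5 M concentration; receptor source and radioligand per target as tabulated (recombinant human cell lines or rat cerebral cortex/urinary bladder).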

[3] = system: Rattus norvegicus; assay: Anticonvulsant activity in pilocarpine-induced status epilepticus Sprague-Dawley rat model at 30 mg/kg, ip after 1 hr during post stage 3 seizure; type: functional, organism-based
Summary of the method: (§3)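 Rats given pilocarpine 50 mg/kg ip and observed to first convulsive seizure (Racine stage 3–5, time zero); test drug then given ip in 0.5% methylcellulose. Efficacy = halting further stage 3–5 convulsive seizures; scored protected/tested, time after first stage 3 seizure.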

[4] = species on record: Rattus norvegicus; assay: Displacement of [3H]GABA from rat cerebral cortex GABA receptor at 10^-5 M; type: tissue-based; summary of the method: as §1
[5] = target: Mu-type opioid receptor (Homo sapiens) (UniProt P35372); assay: Displacement of [3H]DAMGO from human recombinant Mu-type opioid receptor expressed in CHO cells at 10^-5 M; type: cell-based; summary of the method: as §1
[6] = system: Mus musculus; assay: Anticonvulsant activity in mouse assessed as protection against subcutaneous pentylenetetrazol-induced seizures at 30 mg/kg, ip measured after 4 hrs; type: functional, organism-based
Summary of the method: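 Mice dosed ip as 0.5% methylcellulose suspension; pentylenetetrazole 85 mg/kg in 0.9% NaCl injected subcutaneously into posterior midline, animals watched at least 30 min. Protection = no threshold seizure (single clonic spasm episode lasting ≥5 s); scored protected/tested.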

[7] = target: Prostaglandin E2 receptor EP2 subtype (Homo sapiens) (UniProt P43116); assay: Displacement of [3H]PGE2 from human recombinant prostanoid EP2 receptor expressed in HEK293 cells at 10^-5 M; type: cell-based; summary of the method: as §1
[8] = target: Muscarinic acetylcholine receptor M5 (Homo sapiens) (UniProt P08912); assay: Displacement of [3H]4-DAMP from human recombinant muscarinic M5 receptor expressed in CHO cells at 10^-5 M; type: cell-based; summary of the method: as §1
[9] = system: U-937; assay: Displacement of [125I]TNF-alpha from TNF-alpha receptor in human U937 cells at 10^-5 M; type: cell-based; summary of the method: as §1
[10] = target: Beta-2 adrenergic receptor (Homo sapiens) (UniProt P07550); assay: Displacement of [3H](-)CGP12177 from human recombinant Beta-2 adrenergic receptor expressed in CHO cells at 10^-5 M; type: cell-based; summary of the method: as §1
[11] = target: 5-hydroxytryptamine receptor 3A (Homo sapiens) (UniProt P46098); assay: Displacement of [3H]BRL43694 from human recombinant 5-HT3 receptor expressed in CHO cells at 10^-5 M; type: cell-based; summary of the method: as §1
[12] = species on record: Rattus norvegicus; assay: Displacement of […] from rat cerebral cortex GABA-gated chloride channel at 10^-5 M; type: tissue-based; summary of the method: as §1
[13] = target: D(1B) dopamine receptor (Homo sapiens) (UniProt P21918); assay: Displacement of [3H]SCH23390 from human recombinant Dopamine D5 receptor expressed in GH4 cells at 10^-5 M; type: cell-based; summary of the method: as §2
[14] = target: Cannabinoid receptor 1 (Homo sapiens) (UniProt P21554); assay: Displacement of [3H]CP 55940 from human recombinant CB1 receptor expressed in CHO cells at 10^-5 M; type: cell-based; summary of the method: as §1
[15] = target: Histamine H1 receptor (Homo sapiens) (UniProt P35367); assay: Displacement of [3H]pyrilamine from human recombinant histamine H1 receptor expressed in HEK293 cells at 10^-5 M; type: cell-based; summary of the method: as §2
[16] = system: Mus musculus; assay: Anticonvulsant activity in mouse assessed as protection against maximal electric shock-induced seizures at 3 mg/kg, ip measured after 0.5 hrs; type: functional, organism-based
Summary of the method: (§4)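 Mice dosed ip with suspension in 0.5% methylcellulose; maximal electroshock applied at the listed time after dosing. Protection = abolition of hindlimb tonic extension component of seizure; reported as animals protected/animals tested.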

[17] = target: Substance-K receptor (Homo sapiens) (UniProt P21452); assay: Displacement of [125I]NKA from human recombinant NK2 receptor expressed in CHO cells at 10^-5 M; type: cell-based; summary of the method: as §1
[18] = system: CHO; assay: Displacement of [3H]DADLE from human recombinant delta-type 2 opioid receptor expressed in CHO cells at 10^-5 M; type: cell-based; summary of the method: as §1
[19] = system: Jurkat; assay: Displacement of [3H]DTG from sigma receptor in human jurkat cells at 10^-5 M; type: cell-based; summary of the method: as §1
[20] = target: Muscarinic acetylcholine receptor M3 (Homo sapiens) (UniProt P20309); assay: Displacement of [3H]4-DAMP from human recombinant muscarinic M3 receptor expressed in CHO cells at 10^-5 M; type: cell-based; summary of the method: as §1
[21] = system: Mus musculus; assay: Anticonvulsant activity in mouse assessed as protection against maximal electric shock-induced seizures at 30 mg/kg, ip measured after 4 hrs; type: functional, organism-based; summary of the method: as §4
[22] = target: Type-2 angiotensin II receptor (Homo sapiens) (UniProt P50052); assay: Displacement of [125I]CGP42112A from human recombinant AT2 receptor expressed in HEK293 cells at 10^-5 M; type: cell-based; summary of the method: as §1
[23] = target: 5-hydroxytryptamine receptor 7 (Homo sapiens) (UniProt P34969); assay: Displacement of [3H]LSD from human recombinant 5-HT7 receptor expressed in CHO cells at 10^-5 M; type: cell-based; summary of the method: as §1
[24] = target: 5-hydroxytryptamine receptor 5A (Homo sapiens) (UniProt P47898); assay: Displacement of [3H]LSD from human recombinant 5-HT5A receptor expressed in HEK293 cells at 10^-5 M; type: cell-based; summary of the method: as §1
[25] = system: Rattus norvegicus; assay: Anticonvulsant activity in pilocarpine-induced status epilepticus Sprague-Dawley rat model at 30 mg/kg, ip after 2 hrs during post stage 3 seizure; type: functional, organism-based; summary of the method: as §3
[26] = species on record: Rattus norvegicus; assay: Displacement of [[…]]batrachotoxin from rat cerebral cortex Sodium channel site 2 at 10^-5 M; type: tissue-based
[27] = target: Sodium-dependent dopamine transporter (Homo sapiens) (UniProt Q01959); assay: Displacement of [3H]BTCP from human recombinant dopamine transporter expressed in CHO cells at 10^-5 M; type: cell-based; summary of the method: as §1
[28] = target: Nociceptin receptor (Homo sapiens) (UniProt P41146); assay: Displacement of [3H]nociceptin from human recombinant Nociceptin receptor expressed in HEK293 cells at 10^-5 M; type: cell-based; summary of the method: as §2
[29] = target: Sodium-dependent serotonin transporter (Homo sapiens) (UniProt P31645); assay: Displacement of [3H]imipramine from human recombinant 5-HT transporter expressed in CHO cells at 10^-5 M; type: cell-based; summary of the method: as §2
[30] = species on record: Rattus norvegicus; assay: Displacement of [3H]D888 from rat cerebral cortex L-type calcium channel verapamil binding site at 10^-5 M; type: tissue-based; summary of the method: as §1
[31] = target: Muscarinic acetylcholine receptor M1 (Homo sapiens) (UniProt P11229); assay: Displacement of [3H]pirenzepine from human recombinant muscarinic M1 receptor expressed in CHO cells at 10^-5 M; type: cell-based; summary of the method: as §2
[32] = target: D(4) dopamine receptor (Homo sapiens) (UniProt P21917); assay: Displacement of [3H]methylspiperone from human recombinant Dopamine D4.4 receptor expressed in CHO cells at 10^-5 M; type: cell-based; summary of the method: as §2
[33] = target: C-X-C chemokine receptor type 2 (Homo sapiens) (UniProt P25025); assay: Displacement of [125I]IL-8 from human recombinant CXCR2 receptor expressed in HEK293 cells at 10^-5 M; type: cell-based; summary of the method: as §1
Chain of C-X-C chemokine receptor type 2 (Homo sapiens) (P25025 whole entry): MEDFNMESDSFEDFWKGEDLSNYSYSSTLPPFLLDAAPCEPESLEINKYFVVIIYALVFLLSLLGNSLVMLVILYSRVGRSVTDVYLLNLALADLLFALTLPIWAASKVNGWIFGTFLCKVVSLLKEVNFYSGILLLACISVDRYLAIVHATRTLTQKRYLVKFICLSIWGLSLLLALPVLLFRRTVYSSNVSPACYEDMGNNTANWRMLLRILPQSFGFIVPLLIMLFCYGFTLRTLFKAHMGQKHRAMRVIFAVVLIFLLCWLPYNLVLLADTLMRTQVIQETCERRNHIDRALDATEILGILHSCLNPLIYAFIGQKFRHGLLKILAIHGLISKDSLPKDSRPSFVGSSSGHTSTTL

Chain of Muscarinic acetylcholine receptor M1 (Homo sapiens) (P11229 whole entry): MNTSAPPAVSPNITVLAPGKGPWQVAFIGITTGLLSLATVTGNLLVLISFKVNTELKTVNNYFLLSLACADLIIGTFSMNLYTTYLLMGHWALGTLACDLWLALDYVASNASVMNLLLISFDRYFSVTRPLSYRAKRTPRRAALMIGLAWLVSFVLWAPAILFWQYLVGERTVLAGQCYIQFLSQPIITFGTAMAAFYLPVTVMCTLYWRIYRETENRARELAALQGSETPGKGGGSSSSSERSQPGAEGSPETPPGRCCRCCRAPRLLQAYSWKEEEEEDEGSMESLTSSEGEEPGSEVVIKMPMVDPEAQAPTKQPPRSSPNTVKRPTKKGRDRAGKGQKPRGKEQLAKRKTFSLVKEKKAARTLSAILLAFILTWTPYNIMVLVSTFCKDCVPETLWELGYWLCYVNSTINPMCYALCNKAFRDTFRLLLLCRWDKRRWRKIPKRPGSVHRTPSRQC
Chain of Muscarinic acetylcholine receptor M5 (Homo sapiens) (P08912 whole entry): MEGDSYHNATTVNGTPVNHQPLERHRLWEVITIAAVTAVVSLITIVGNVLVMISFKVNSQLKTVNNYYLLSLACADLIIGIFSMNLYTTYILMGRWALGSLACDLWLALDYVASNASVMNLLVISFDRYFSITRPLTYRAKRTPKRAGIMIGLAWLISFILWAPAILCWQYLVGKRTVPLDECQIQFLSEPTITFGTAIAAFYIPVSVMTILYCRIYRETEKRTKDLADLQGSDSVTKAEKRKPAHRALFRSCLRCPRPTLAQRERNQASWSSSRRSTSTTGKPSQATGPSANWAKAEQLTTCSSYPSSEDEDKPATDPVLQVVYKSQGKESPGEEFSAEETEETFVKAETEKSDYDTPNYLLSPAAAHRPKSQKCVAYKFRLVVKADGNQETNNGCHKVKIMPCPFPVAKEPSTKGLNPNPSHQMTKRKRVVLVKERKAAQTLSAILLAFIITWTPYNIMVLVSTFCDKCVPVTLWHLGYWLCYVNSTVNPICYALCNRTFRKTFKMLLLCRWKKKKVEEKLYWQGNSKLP
Chain of Substance-K receptor (Homo sapiens) (P21452 whole entry): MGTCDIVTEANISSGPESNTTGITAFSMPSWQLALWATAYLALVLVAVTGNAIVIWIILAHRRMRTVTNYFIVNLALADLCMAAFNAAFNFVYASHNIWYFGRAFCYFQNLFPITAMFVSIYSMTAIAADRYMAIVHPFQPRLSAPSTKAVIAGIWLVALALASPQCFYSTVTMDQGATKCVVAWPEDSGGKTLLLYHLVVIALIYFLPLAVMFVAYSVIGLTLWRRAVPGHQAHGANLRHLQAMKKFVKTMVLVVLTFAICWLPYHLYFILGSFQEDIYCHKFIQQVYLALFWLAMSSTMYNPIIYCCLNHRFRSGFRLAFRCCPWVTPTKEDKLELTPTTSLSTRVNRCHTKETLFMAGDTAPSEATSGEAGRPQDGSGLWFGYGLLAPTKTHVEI
Chain of D(4) dopamine receptor (Homo sapiens) (P21917 whole entry): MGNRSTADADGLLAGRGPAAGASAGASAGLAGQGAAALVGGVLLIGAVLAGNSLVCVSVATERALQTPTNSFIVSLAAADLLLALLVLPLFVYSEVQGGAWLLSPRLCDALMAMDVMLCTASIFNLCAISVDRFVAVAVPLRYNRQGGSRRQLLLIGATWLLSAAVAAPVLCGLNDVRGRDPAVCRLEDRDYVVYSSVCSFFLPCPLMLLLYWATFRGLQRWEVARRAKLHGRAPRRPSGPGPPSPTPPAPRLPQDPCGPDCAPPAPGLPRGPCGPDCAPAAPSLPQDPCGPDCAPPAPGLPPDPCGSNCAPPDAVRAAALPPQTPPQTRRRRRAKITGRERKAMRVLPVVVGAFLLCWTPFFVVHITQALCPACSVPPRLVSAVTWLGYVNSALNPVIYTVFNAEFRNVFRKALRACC
Chain of Prostaglandin E2 receptor EP2 subtype (Homo sapiens) (P43116 whole entry): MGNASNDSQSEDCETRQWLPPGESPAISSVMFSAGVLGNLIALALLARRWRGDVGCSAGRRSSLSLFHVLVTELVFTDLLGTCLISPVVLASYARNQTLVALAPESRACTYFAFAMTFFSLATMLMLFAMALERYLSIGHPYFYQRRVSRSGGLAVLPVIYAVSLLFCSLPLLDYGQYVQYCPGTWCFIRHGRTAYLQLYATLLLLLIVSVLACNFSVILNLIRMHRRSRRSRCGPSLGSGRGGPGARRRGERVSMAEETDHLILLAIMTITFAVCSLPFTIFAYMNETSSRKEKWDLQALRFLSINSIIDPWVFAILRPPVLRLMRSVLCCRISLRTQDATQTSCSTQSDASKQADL
Chain of Sodium-dependent serotonin transporter (Homo sapiens) (P31645 whole entry, looked up): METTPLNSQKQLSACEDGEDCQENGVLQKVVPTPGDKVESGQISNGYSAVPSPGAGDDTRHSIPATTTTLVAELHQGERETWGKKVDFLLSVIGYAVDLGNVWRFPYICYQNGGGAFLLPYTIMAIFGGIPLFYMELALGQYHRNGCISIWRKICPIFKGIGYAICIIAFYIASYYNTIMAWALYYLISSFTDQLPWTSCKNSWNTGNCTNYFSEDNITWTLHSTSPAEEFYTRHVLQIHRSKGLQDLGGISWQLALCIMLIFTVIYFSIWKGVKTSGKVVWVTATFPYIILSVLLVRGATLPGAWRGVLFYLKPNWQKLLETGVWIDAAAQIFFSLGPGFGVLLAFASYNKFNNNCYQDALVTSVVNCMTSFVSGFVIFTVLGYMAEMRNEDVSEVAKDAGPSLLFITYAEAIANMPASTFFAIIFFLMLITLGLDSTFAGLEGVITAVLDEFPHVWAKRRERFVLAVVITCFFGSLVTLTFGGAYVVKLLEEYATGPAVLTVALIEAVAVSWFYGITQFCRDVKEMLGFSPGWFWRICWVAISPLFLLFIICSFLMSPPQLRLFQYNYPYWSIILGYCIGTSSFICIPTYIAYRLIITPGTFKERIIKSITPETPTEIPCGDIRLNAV
Chain of Type-2 angiotensin II receptor (Homo sapiens) (P50052 whole entry): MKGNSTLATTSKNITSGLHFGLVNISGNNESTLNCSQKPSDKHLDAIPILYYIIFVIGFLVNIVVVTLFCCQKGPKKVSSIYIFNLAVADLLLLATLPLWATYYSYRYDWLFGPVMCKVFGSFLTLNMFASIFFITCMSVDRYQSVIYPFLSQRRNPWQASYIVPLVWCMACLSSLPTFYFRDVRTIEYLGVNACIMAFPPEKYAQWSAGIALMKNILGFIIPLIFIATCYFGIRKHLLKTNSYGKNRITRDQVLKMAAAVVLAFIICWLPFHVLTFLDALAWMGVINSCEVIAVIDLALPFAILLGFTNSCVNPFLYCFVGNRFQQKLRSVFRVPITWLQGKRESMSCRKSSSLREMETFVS
Chain of 5-hydroxytryptamine receptor 7 (Homo sapiens) (P34969 whole entry): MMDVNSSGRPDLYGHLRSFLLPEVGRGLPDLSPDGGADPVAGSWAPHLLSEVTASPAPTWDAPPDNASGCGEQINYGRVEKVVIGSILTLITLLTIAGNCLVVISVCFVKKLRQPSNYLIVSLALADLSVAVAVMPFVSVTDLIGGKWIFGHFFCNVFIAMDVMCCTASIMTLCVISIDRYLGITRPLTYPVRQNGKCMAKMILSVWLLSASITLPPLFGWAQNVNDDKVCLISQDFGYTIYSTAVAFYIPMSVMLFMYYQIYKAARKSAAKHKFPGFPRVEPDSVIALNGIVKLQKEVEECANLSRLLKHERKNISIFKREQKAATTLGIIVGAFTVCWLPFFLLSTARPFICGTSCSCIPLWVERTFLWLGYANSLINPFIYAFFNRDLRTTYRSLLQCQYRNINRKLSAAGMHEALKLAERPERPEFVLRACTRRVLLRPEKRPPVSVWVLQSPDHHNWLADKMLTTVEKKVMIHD
Chain of 5-hydroxytryptamine receptor 3A (Homo sapiens) (P46098 whole entry): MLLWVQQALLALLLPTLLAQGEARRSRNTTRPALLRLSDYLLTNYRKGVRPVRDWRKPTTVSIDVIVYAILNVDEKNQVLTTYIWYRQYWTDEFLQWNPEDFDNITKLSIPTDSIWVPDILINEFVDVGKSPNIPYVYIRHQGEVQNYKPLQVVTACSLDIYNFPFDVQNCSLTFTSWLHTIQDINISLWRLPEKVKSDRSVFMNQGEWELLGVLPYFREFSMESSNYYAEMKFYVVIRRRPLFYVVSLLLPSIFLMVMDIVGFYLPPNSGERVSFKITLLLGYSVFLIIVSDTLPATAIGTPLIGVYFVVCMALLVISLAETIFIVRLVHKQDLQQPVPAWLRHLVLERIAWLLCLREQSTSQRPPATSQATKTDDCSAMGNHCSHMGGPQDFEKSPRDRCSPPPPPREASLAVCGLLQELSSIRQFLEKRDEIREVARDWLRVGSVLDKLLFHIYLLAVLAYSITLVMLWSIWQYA
Chain of Cannabinoid receptor 1 (Homo sapiens) (P21554 whole entry): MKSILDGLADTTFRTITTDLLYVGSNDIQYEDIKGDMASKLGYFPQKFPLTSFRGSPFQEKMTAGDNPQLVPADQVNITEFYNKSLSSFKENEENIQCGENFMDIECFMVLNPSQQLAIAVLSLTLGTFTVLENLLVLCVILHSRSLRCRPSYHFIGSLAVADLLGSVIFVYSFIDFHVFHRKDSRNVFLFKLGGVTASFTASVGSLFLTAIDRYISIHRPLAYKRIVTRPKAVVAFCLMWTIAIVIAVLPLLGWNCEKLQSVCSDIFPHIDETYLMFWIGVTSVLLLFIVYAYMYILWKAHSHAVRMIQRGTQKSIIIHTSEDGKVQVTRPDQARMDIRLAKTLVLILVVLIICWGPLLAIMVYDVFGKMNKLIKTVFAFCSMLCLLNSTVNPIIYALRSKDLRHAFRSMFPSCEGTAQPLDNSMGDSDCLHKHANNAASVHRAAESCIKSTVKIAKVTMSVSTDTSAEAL

Structure (SMILES)	inhibition [1] [%]	inhibition [2] [%]	Activity [3]	inhibition [4] [%]	inhibition [5] [%]	Activity [6]	inhibition [7] [%]	inhibition [8] [%]	inhibition [9] [%]	inhibition [10] [%]	inhibition [11] [%]	inhibition [12] [%]	inhibition [13] [%]	inhibition [14] [%]	inhibition [15] [%]	Activity [16]	inhibition [17] [%]	inhibition [18] [%]	inhibition [19] [%]	inhibition [20] [%]	further results
Cc1cccc(C)c1OCCOCCN[C@H](C)CO	-1.8	-3.9	inactive	0.8	23.6	inactive	3.4	8.6	5.1	2	29.4	-7.6	10.1	12.6	22.7	inactive	2.2	-1.7	92.9	8.5	Activity [21]: inactive; inhibition [22]: 6.4%; inhibition [23]: 24.5%; inhibition [24]: 4.2%; Activity [25]: inactive; inhibition [26]: 54.9%; inhibition [27]: 24.5%; inhibition [28]: 1.5%; inhibition [29]: 96.5%; inhibition [30]: 43.6%; inhibition [31]: 6%; inhibition [32]: 40.9%; inhibition [33]: 2.9%
Cc1cccc(C)c1OCCOCCN[C@@H](C)CO	16.5	1.6	inactive	17.7	40.2	inactive	11.2	5.7	4.6	5.7	12.3	4.6	5.2	11.1	14.1	inactive	41.2	-2.2	95.6	4.4	Activity [21]: inactive; inhibition [22]: 11.7%; inhibition [23]: 24.6%; inhibition [24]: 10.7%; Activity [25]: inactive; inhibition [26]: 79%; inhibition [27]: 16.2%; inhibition [28]: 0.2%; inhibition [29]: 91.4%; inhibition [30]: 65.9%; inhibition [31]: 22.8%; inhibition [32]: 35.8%; inhibition [33]: 2.7%
